System: Plasmodium falciparum
Test: Antimalarial activity against Plasmodium falciparum W2 by [3H]hypoxanthine uptake
Format: functional, organism-based
Conditions: not given
Procedure, shortened: (§1)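 Cultured P. falciparum clones tested, parasite-specific [3H]hypoxanthine incorporation measured; zero-drug wells set as 100% incorporation. IC50 (50% inhibition of incorporation) fitted by nonlinear regression; pure compounds with IC50 < 10 µg/mL counted as active. Extract values expressed in µg/mL.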

| IC50 [µM] | Structure (SMILES) |
| --- | --- |
| 23 | COC1=CC(=O)C=C(OC)C1(O)CC(C)=O |
| 5.5 | COc1cc([C@@H]2Oc3cc4ccc(=O)oc4cc3O[C@H]2CO)cc(O)c1O [GREWIN] |
| 8.6 | CC1(C)CC[C@]2(C(=O)O)CC[C@]3(C)C(=CC[C@@H]4[C@@]5(C)C[C@@H](O)[C@H](O)C(C)(C)[C@@H]5CC[C@]43C)[C@@H]2C1 [MASLINIC ACID] |
| 18.4 | COc1cc([C@@H]2Oc3cc(/C=C/CO)cc(OC)c3O[C@H]2CO)cc(OC)c1O [NITIDANIN] |

| Structure (SMILES) | IC50 [µM] |
| --- | --- |
| CC(C)(O)[C@@H]1CC[C@]2(C)CC[C@]3(C)[C@H](CC[C@@H]4[C@@]5(C)CC[C@@H](O)C(C)(C)[C@@H]5CC[C@]43C)[C@@H]12 | 19.1 |

System: not listed separately
Test: Selectivity index, ratio of ED50 for human KB cells to IC50 for Plasmodium falciparum D6
Format: functional
Conditions: not given
Procedure, shortened: (§2)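 Selectivity index computed as ED50 in KB cells (SRB survival assay) divided by IC50 against the P. falciparum clone from [3H]hypoxanthine incorporation, both fitted by nonlinear regression.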

| Structure (SMILES) | Selectivity Index |
| --- | --- |
| COC1=CC(=O)C=C(OC)C1(O)CC(C)=O | 4 |
| CC(C)(O)[C@@H]1CC[C@]2(C)CC[C@]3(C)[C@H](CC[C@@H]4[C@@]5(C)CC[C@@H](O)C(C)(C)[C@@H]5CC[C@]43C)[C@@H]12 | >4.5 |
| COc1cc([C@@H]2Oc3cc4ccc(=O)oc4cc3O[C@H]2CO)cc(O)c1O [GREWIN] | >9.6 |
| CC1(C)CC[C@]2(C(=O)O)CC[C@]3(C)C(=CC[C@@H]4[C@@]5(C)C[C@@H](O)[C@H](O)C(C)(C)[C@@H]5CC[C@]43C)[C@@H]2C1 [MASLINIC ACID] | 2.4 |
| COc1cc([C@@H]2Oc3cc(/C=C/CO)cc(OC)c3O[C@H]2CO)cc(OC)c1O [NITIDANIN] | >4.6 |

System: Plasmodium falciparum
Test: Antimalarial activity against Plasmodium falciparum D6 by [3H]hypoxanthine uptake
Format: functional, organism-based
Conditions: not given
Procedure, shortened: as §1

| IC50 [µM] | Structure (SMILES) |
| --- | --- |
| 42.2 | COC1=CC(=O)C=C(OC)C1(O)CC(C)=O |
| 11.2 | COc1cc([C@@H]2Oc3cc4ccc(=O)oc4cc3O[C@H]2CO)cc(O)c1O [GREWIN] |
| 21.1 | CC1(C)CC[C@]2(C(=O)O)CC[C@]3(C)C(=CC[C@@H]4[C@@]5(C)C[C@@H](O)[C@H](O)C(C)(C)[C@@H]5CC[C@]43C)[C@@H]2C1 [MASLINIC ACID] |
| 21.2 | COc1cc([C@@H]2Oc3cc(/C=C/CO)cc(OC)c3O[C@H]2CO)cc(OC)c1O [NITIDANIN] |

| Structure (SMILES) | IC50 [µM] |
| --- | --- |
| CC(C)(O)[C@@H]1CC[C@]2(C)CC[C@]3(C)[C@H](CC[C@@H]4[C@@]5(C)CC[C@@H](O)C(C)(C)[C@@H]5CC[C@]43C)[C@@H]12 | 19.8 |

System: not listed separately
Test: Cytotoxicity against human KB cells by SRB assay
Format: cell-based
Conditions: read-out: ED50 (the source's name)
Procedure, shortened: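 Human oral epidermoid carcinoma KB cells stained with sulforhodamine B; ED50 from nonlinear regression of percent survival against compound concentration. ED50 of 50 µM or above taken as noncytotoxic; extract values in µg/mL.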

| Structure (SMILES) | CC50 [µM] |
| --- | --- |
| COC1=CC(=O)C=C(OC)C1(O)CC(C)=O | 169 |
| CC(C)(O)[C@@H]1CC[C@]2(C)CC[C@]3(C)[C@H](CC[C@@H]4[C@@]5(C)CC[C@@H](O)C(C)(C)[C@@H]5CC[C@]43C)[C@@H]12 | > 90 |
| CCN(CC)CCCC(C)Nc1ccnc2cc(Cl)ccc12 (stereo unspecified) [CHLOROQUINE] | 30.8 |
| COc1cc([C@@H]2Oc3cc4ccc(=O)oc4cc3O[C@H]2CO)cc(O)c1O [GREWIN] | > 108 |
| CC1(C)CC[C@]2(C(=O)O)CC[C@]3(C)C(=CC[C@@H]4[C@@]5(C)C[C@@H](O)[C@H](O)C(C)(C)[C@@H]5CC[C@]43C)[C@@H]2C1 [MASLINIC ACID] | 51.5 |
| COc1cc([C@@H]2Oc3cc(/C=C/CO)cc(OC)c3O[C@H]2CO)cc(OC)c1O [NITIDANIN] | > 99 |

System: not listed separately
Test: Selectivity index, ratio of ED50 for human KB cells to IC50 for Plasmodium falciparum W2
Format: functional
Conditions: not given
Procedure, shortened: as §2

| Structure (SMILES) | Selectivity Index |
| --- | --- |
| COC1=CC(=O)C=C(OC)C1(O)CC(C)=O | 7.3 |
| CC(C)(O)[C@@H]1CC[C@]2(C)CC[C@]3(C)[C@H](CC[C@@H]4[C@@]5(C)CC[C@@H](O)C(C)(C)[C@@H]5CC[C@]43C)[C@@H]12 | >4.7 |
| COc1cc([C@@H]2Oc3cc4ccc(=O)oc4cc3O[C@H]2CO)cc(O)c1O [GREWIN] | >19.7 |
| CC1(C)CC[C@]2(C(=O)O)CC[C@]3(C)C(=CC[C@@H]4[C@@]5(C)C[C@@H](O)[C@H](O)C(C)(C)[C@@H]5CC[C@]43C)[C@@H]2C1 [MASLINIC ACID] | 5.9 |
| COc1cc([C@@H]2Oc3cc(/C=C/CO)cc(OC)c3O[C@H]2CO)cc(OC)c1O [NITIDANIN] | >5.4 |
